Test results from PubChem BioAssay AID1556 (The Scripps Research Institute Molecular Screening Center, 2009).
In all, about 290,000 compounds went through this assay and about 1,300 (0.45%) were called active.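 How the source made its calls: active means inhibition above the mean plus 3 SD of all compounds in the same screening run (cut at about 4.5% in these data); inactive means the rest.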 The list comes from a sample in which actives are over-represented; it also holds similar structures and randomly drawn compounds.

Each compound was assayed on metallo-beta-lactamase IMP-1 (Pseudomonas aeruginosa) (assay: IMP-1 metallo-beta-lactamase inhibitors, primary screen, biochemical, epi-absorbance readout, Pseudomonas aeruginosa enzyme (AID 1556;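 further: 0% = IMP-1 with DMSO and 100% = DMSO wells lacking enzyme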)). Settings: purified IMP-1, nitrocefin hydrolysis, epi-absorbance fluorescence; at 5.6 µM; stronger effect = higher value.
Method in brief: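 system = purified recombinant IMP-1 beta-lactamase | amount = 0.2 nM IMP-1, as dispensed | medium = HEPES buffer pH 7.1 with ZnSO4 and Brij 35 | times = 25 °C, 15 min preincubation, 25 min reaction | detection = plate fluorescence quenching by hydrolysis product, ex 480/em 530 nm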

Compound | inhibition
Cc1ccc(Cn2cc(C(=O)NN)c(=O)c3ccc(F)cc32)cc1 | -2.47% (inactive)
Cc1ccc(C(=O)NCC(=O)OCc2nnc(-c3ccccc3)o2)cc1 | -0.31% (inactive)
CSc1ccc(S(=O)(=O)N2CCC(C(=O)NCc3ccncc3)CC2)cc1 | -1.8% (inactive)
COc1ccc(CC(NC(C)=O)C(=O)NC2CCN(C(=O)C3CC3)CC2)cc1OC (centres undefined) | -2.45% (inactive)
Cc1ccccc1NC(=O)Cn1cc(C(=O)C2CC2)c2ccccc21 | -0.7% (inactive)
CCN(c1ccccc1)S(=O)(=O)c1cc2c(cc1C)n(C)c(=O)c(=O)n2C | -1.34% (inactive)
Cc1nn(C)cc1N1C(=O)c2cccc3c(N)ccc(c23)C1=O | 22.2% (active)
COc1cc(-c2cc(C(=O)OCC(=O)Nc3ccc4c(c3)OCO4)c3ccccc3n2)cc(OC)c1OC | -2.57% (inactive)
CC(=O)N1c2ccc(S(=O)(=O)N3CCC(C(=O)NCc4ccc(F)cc4)CC3)cc2CC1C (centres undefined) | -3.57% (inactive)
COc1ccc(Br)cc1/C=N/n1c(C)nnc1C | -3.22% (inactive)
O=C(CNC(=O)c1ccccc1F)c1ccc(Br)cc1 | -2.02% (inactive)
Cc1snc(SCc2c(F)cccc2Cl)c1C#N | -3.78% (inactive)
O=[N+]([O-])c1cc(Cl)cc(/C=N/NC(=S)Nc2cc(S(=O)(=O)N3CCOCC3)ccc2Cl)c1O | -0.24% (inactive)
CCCc1cc(=O)oc2c(C)c(OCC(=O)NCc3ccccn3)ccc12 | -4.36% (inactive)
Cc1c(CN2CCC(n3nccc3NC(=O)CCc3ccccc3)CC2)cnn1C | 40.5% (active)
COc1ccc(/C=N/Nc2ccccc2C(=O)O)cc1 | -1.08% (inactive)
O=C(c1cc(COc2cccc(C(F)(F)F)c2)on1)N1CCSCC1 | -1.37% (inactive)
COc1ccccc1C(=O)N(Cc1ccc(C)o1)C1CCS(=O)(=O)C1 (centres undefined) | -3.51% (inactive)
COC(=O)c1nc(NC(=O)c2ccc(F)cc2)n[nH]1 | -1.83% (inactive)
O=C(Nc1ccccc1)c1ccco1 | -3.16% (inactive)

Compound | inhibition
COc1ccc(CCNC(=O)c2cnc(Cl)c(Cl)c2)cc1 | -2.17% (inactive)
CCCCCCC(O)(CCN1CCCCC1)c1ccccc1 (centres undefined) | -1.94% (inactive)
Cc1cc(NC(=O)Nc2ccccc2[N+](=O)[O-])no1 | -1.98% (inactive)
Cc1ccc(CN2CCC(n3nccc3NC(=O)CCCc3ccccc3)CC2)o1 | -1.11% (inactive)
Cc1ccc2[nH]c(=O)c(CN(C)S(=O)(=O)c3cccc4nonc34)cc2c1 | 0.09% (inactive)
CC1CC(C)CN(C(=O)CSc2ccsc2[N+](=O)[O-])C1 (centres undefined) | -2.57% (inactive)
CCOc1ccc(NC(=O)N2CCN(CC)CC2)cc1 | -1.66% (inactive)
COc1ccc(NC(=O)CCC(=O)Nc2nnc(C3CCCCC3)s2)cc1 | -2.6% (inactive)
COc1ccc2c(c1)c1nc3n(c(=O)c1n2CC(=O)Nc1ccccc1)CCS3 | -0.04% (inactive)
O=C(NCCCN1CCCCCC1)C1CC(=O)N(C2CCCC2)C1 (centres undefined) | 6.55% (active)
Cc1cc(NC(=O)CSc2nnc(Nc3ccccc3F)s2)no1 | -0.94% (inactive)
C/C(=N\NS(=O)(=O)c1ccc(Br)cc1)c1cccs1 | -3.54% (inactive)
O=C(CCS(=O)(=O)c1ccc(Br)cc1)NCCc1ccc(Cl)cc1 | 0.69% (inactive)
COc1ccccc1CC(=O)Nc1ccc(S(=O)(=O)N2CCCC2)cc1 | -1.76% (inactive)
Cc1ccc(CSCC2Nc3ccc(C(=O)N4CCN(c5ccc(F)cc5)CC4)cc3NC2=O)cc1 (centres undefined) | -4.03% (inactive)
O=C(COC(=O)c1ccc(N2CCCC2=O)cc1)c1ccc(OC(F)F)cc1 | -0.84% (inactive)
Cc1ccc(S(=O)(=O)N2CCN=C2SCc2c(F)cccc2Cl)cc1 | 0.72% (inactive)
O=C(O)CN1C(=O)CC(Cc2ccccc2)C1=O (centres undefined) | 4.79% (active)
Cc1cccn2c(=O)c(/C=C3\SC(=S)N(CC(C)C)C3=O)c(NCCCOC(C)C)nc12 | -1.23% (inactive)
CC(=O)Nc1ccc(S(=O)(=O)N(C)c2nc3ccccc3nc2Cl)cc1 | -0.55% (inactive)

Compound | inhibition
COC(=O)C1=C(C)NC2=C(C(=O)c3ccccc32)C1c1ccc(-c2ccc(C(=O)O)cc2)o1 (centres undefined) | 21.7% (active)
Nc1c(C(=O)c2cccs2)sc2nsc(SCCN3CCCCC3)c12 | 6.4% (active)
Cc1cccc2c1cnn2C(=O)CCC(=O)NC1CCCCC1 | -3.55% (inactive)
CS(=O)(=O)N1CCN(C(=O)CSc2ccccc2)CC1 | -2.52% (inactive)
CCCCc1ccc(NC(=O)NCc2cccnc2)cc1 | -2.87% (inactive)
CCC(=C/c1sc2ccc3ccccc3c2[n+]1C)/C=C1\Sc2ccc3ccccc3c2N1C | 17.3% (active)
COc1ccc(C(=O)NN2C(=O)C3C(c4ccccc4)C=CC(c4ccccc4)C3C2=O)cc1 (centres undefined) | 53.9% (active)
CC(NC(=O)COc1ccc(-c2ccccc2)cc1)C1CCCO1 (centres undefined) | -0.53% (inactive)
O=C(Nc1cccc(F)c1)NC1CCCc2ccccc21 (centres undefined) | -1.14% (inactive)
O=C(NCc1ccncc1)C(=O)NCC1OCCN1S(=O)(=O)c1ccc(Br)cc1 (centres undefined) | -1.07% (inactive)
O=C(Nc1ccc2nccnc2c1)c1ccco1 | -1.29% (inactive)
CCc1ccccc1NC(=O)CCOc1ccccc1 | -1.54% (inactive)
Cc1cccc(N2CCN(C(=O)c3cccc(N4C(=O)C5C6C=CC(C6)C5C4=O)c3)CC2)c1C (centres undefined) | -2.92% (inactive)
Cc1cc2nc3c(=O)n(Cc4ccccc4)c(=O)[nH]c3nc2cc1N | 9.26% (active)
CCCc1cc(=O)oc2c(C)c(OCC(=O)Nc3ccccn3)ccc12 | 12.4% (active)
C[C@@H]1CC[C@@]2(OC1)O[C@H]1C[C@H]3[C@@H]4CC=C5C[C@@H](O)[C@H](O)C[C@]5(C)C4CC[C@]3(C)[C@H]1[C@@H]2C (some centres undefined) | -4.13% (inactive)
COc1ccc(C(=O)/C=C/Nc2ccccn2)cc1 | 5.05% (active)
Cc1ccc(CN2CCCOCCS2(=O)=O)cc1 | -1.66% (inactive)
COc1ccc(CNC(=O)C(=O)NCC2OCCN2C(=O)c2ccc(OC)cc2)cc1 (centres undefined) | -0.68% (inactive)
